Reference: ChEMBL document CHEMBL2375262, “Thiazolidin-4-one and thiazinan-4-one derivatives analogous to rosiglitazone as potential antihyperglycemic and antidyslipidemic agents” (2013)

Legend:
Format in all cases: functional
[1] = tested on: Mus musculus; experiment: Insulin resistance reversal activity in db/db mouse assessed as decrease in plasma insulin level at 30 mg/kg, po qd administered 15 days measured on day 16 by ELISA relative to vehicle-treated control; design: scale not given: the % may be the effect or the level left
Method in brief: (§1)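 db/db males, 10-12 weeks, >40 g, baseline glucose 180-300 mg/dl, n=6 per group. Oral suspension in 1% gum acacia given once daily for days 1-15; vehicle controls. At study end, retro-orbital plasma insulin was measured by ELISA. Groups were compared by Dunnett's test.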

[2] = tested on: Mus musculus; experiment: Antidyslipidemic activity in db/db mouse assessed as increase in plasma HDL-cholesterol level at 30 mg/kg, po qd administered 15 days […] relative to vehicle-treated control
[3] = tested on: Mus musculus; experiment: Antidyslipidemic activity in db/db mouse assessed as decrease in plasma total cholesterol level at 30 mg/kg, po qd administered 15 days measured on day 16 […] relative to vehicle-treated control; design: scale not given: the % may be the effect or the level left
Method in brief: (§2)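 Male db/db mice, 10-12 weeks old, over 40 g. After a 3-day vehicle run-in, animals with blood glucose 180-300 mg/dl were placed in groups of six and gavaged once daily on days 1-15 with a suspension in 1% gum acacia. Controls received vehicle. Terminal retro-orbital plasma was assayed for triglycerides, total and HDL-cholesterol with colorimetric kits. Dunnett's test was used.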

[4] = tested on: Mus musculus; experiment: Antidyslipidemic activity in db/db mouse assessed as decrease in plasma triglycerides level at 30 mg/kg, po qd administered 15 days measured on day 16 by ELISA relative to vehicle-treated control; design: scale not given: the % may be the effect or the level left; conditions: in the assay text read “by colorimetric assay” for “by ELISA”; method in brief: as §2
[5] = tested on: Mus musculus; experiment: Antihyperglycemic activity in db/db mouse assessed as inhibition of post prandial blood glucose level at 30 mg/kg, po qd administered 15 days by OGTT relative to vehicle-treated control; conditions: 360 h
Method in brief: (§3)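 Male db/db mice, 10-12 weeks, >40 g, with blood glucose 180-300 mg/dl; six per group. Dosed orally once daily in 1% gum acacia on days 1-15, with vehicle controls. Blood glucose was read daily. OGTT on days 10 and 15 after an overnight fast: glucose at -30, 0, 30, 60, 90 and 120 min around an oral 3.0 g/kg glucose load. Activity was taken from AUC versus control; Dunnett's test.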

[6] = tested on: Mus musculus; experiment: Antihyperglycemic activity in db/db mouse assessed as inhibition of post prandial blood glucose level at 30 mg/kg, po qd administered 15 days measured on day 10 by OGTT relative to vehicle-treated control; method in brief: as §3
[7] = tested on: Mus musculus; experiment: Antihyperglycemic activity in db/db mouse assessed as reduction of blood glucose level at 30 mg/kg, po qd measured daily for 15 days relative to vehicle-treated control; design: scale not given: the % may be the effect or the level left; method in brief: as §3
[8] = tested on: 3T3-L1; experiment: Induction of adipogenesis in mouse 3T3L1 cells assessed as accumulation of lipid droplets at 10 uM measured on day 9 by Oil Red O staining method relative to control
Method in brief: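 3T3-L1 preadipocytes, 2 days post-confluence, were induced with 0.5 mM IBMX, 0.25 µM dexamethasone and insulin in DMEM/10% FBS with compound present. After 3 days, medium changed to insulin alone, then to DMEM/10% FBS. On day 9, lipid droplets were stained with 0.36% Oil Red O in 60% isopropanol for 30 min and examined by microscope.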

[9] = tested on: L6; experiment: Antihyperglycemic activity in rat L6 cells assessed as increase in 2-deoxy-[3H]-D-glucose uptake at 10 uM after 18 hrs by liquid scintillation counting analysis relative to control
Method in brief: (§4)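 L6 myoblasts were differentiated to myotubes in DMEM with 2% FBS, then treated for 18 h. After washes, cells took up 3 µCi 2-deoxy-[3H]D-glucose plus 20 µM unlabelled 2-deoxyglucose in HEPES-buffered saline for 15 min. Cells were lysed in 0.1 N NaOH and counted by scintillation; results are % increase over control.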

[10] = tested on: L6; experiment: Antihyperglycemic activity in rat L6 cells assessed as increase in 2-deoxy-[3H]-D-glucose uptake at 50 uM after 18 hrs by liquid scintillation counting analysis relative to control; method in brief: as §4
[11] = tested on: Mus musculus; experiment: Insulin resistance reversal activity in db/db mouse assessed as decrease in plasma insulin level at 100 mg/kg, po qd administered 15 days measured on day 16 by ELISA relative to vehicle-treated control; design: scale not given: the % may be the effect or the level left; method in brief: as §1
[12] = tested on: Mus musculus; experiment: Antidyslipidemic activity in db/db mouse assessed as increase in plasma HDL-cholesterol level at 100 mg/kg, po qd administered 15 days […] relative to vehicle-treated control
[13] = tested on: Mus musculus; experiment: Antidyslipidemic activity in db/db mouse assessed as decrease in plasma total cholesterol level at 100 mg/kg, po qd administered 15 days […] relative to vehicle-treated control; design: scale not given: the % may be the effect or the level left
[14] = tested on: Mus musculus; experiment: Antidyslipidemic activity in db/db mouse assessed as decrease in plasma triglycerides level at 100 mg/kg, po qd administered 15 days […] relative to vehicle-treated control; design: scale not given: the % may be the effect or the level left
[15] = tested on: Mus musculus; experiment: Antihyperglycemic activity in db/db mouse assessed as inhibition of post prandial blood glucose level at 100 mg/kg, po qd administered 15 days by OGTT relative to vehicle-treated control; conditions: 360 h; method in brief: as §3
[16] = tested on: Mus musculus; experiment: Antihyperglycemic activity in db/db mouse assessed as inhibition of post prandial blood glucose level at 100 mg/kg, po qd administered 15 days measured on day 10 by OGTT relative to vehicle-treated control; method in brief: as §3
[17] = tested on: Mus musculus; experiment: Antihyperglycemic activity in db/db mouse assessed as reduction of blood glucose level at 100 mg/kg, po qd measured daily for 15 days relative to vehicle-treated control; design: scale not given: the % may be the effect or the level left; method in brief: as §3

Compound	Activity [1] [%]	Activity [2] [%]	Activity [3] [%]	Activity [4] [%]	inhibition in vivo at 30 mg/kg [5] [%]	inhibition in vivo at 30 mg/kg [6] [%]	Activity [7] [%]	Activity [8] [%]	Activity [9] [%]	Activity [10] [%]	Activity [11] [%]	Activity [12] [%]	Activity [13] [%]	Activity [14] [%]	inhibition in vivo at 100 mg/kg [15] [%]	inhibition in vivo at 100 mg/kg [16] [%]	Activity [17] [%]
CCCCN1C(=O)C[S+]([O-])C1c1ccc(OCCN(C)c2ccccn2)cc1 (configuration not stated)	24.6	39.6	10.8	19.2	-27.2	-12.9	25.9										
CN(CCOc1ccc(C2NC(=O)CS2)cc1)c1ccccn1 (configuration not stated)	27.4		19.3	14	-36.6	-25.9	18.5	5.53	51.9								
CN(CCOc1ccc(C2SCC(=O)N2Cc2ccccc2)cc1)c1ccccn1 (configuration not stated)	22.4	22.2	10.2	9.83	-16.4	-4.3	15.4										
CC(C)N1C(=O)CCSC1c1ccc(OCCN(C)c2ccccn2)cc1 (configuration not stated)									14.8								
CN(CCOc1ccc(C2NC(=O)CCS2)cc1)c1ccccn1 (configuration not stated)	28.8	1.46	15.1	13.2	-44.9	-40.8	30.4		53.5								
CCCCN1C(=O)CSC1c1ccc(OCCN(C)c2ccccn2)cc1 (configuration not stated)	17.6	10.1	4.8	31.8	-25.4	-20.2	22.1										
CN(CCOc1ccc(CC2SC(=O)NC2=O)cc1)c1ccccn1 (configuration not stated) [ROSIGLITAZONE]	44.8		26.4	32.5	-40.7	-33.3	53.7	24		61.6							
CN(C)C(=N)NC(=N)N [METFORMIN]											37	6.8	14.6	12.1	29.7	29.1	23.7
CN(CCOc1ccc(C2SCCC(=O)N2Cc2ccccc2)cc1)c1ccccn1 (configuration not stated)	21.5	6.47	9.88	25.6	-42.6	-29.4	19.1		33								
CN(CCOc1ccc(C2SCCC(=O)N2C2CC2)cc1)c1ccccn1 (configuration not stated)	26.6	3.38	29.5	29.9	-27.9	-20.4	22.4		69.5								
CCCCN1C(=O)CCSC1c1ccc(OCCN(C)c2ccccn2)cc1 (configuration not stated)									35.4								
CN(CCOc1ccc(C2N(Cc3ccccc3)C(=O)C[S+]2[O-])cc1)c1ccccn1 (configuration not stated)	20.4	20		18.4	-20.2	-6.4	22.1		45.5								
CN(CCOc1ccc(C2SCC(=O)N2C2CC2)cc1)c1ccccn1 (configuration not stated)	31.8	8.8	12.6	15.6	-40.9	-26.6	25.6	3.87	67.2								
CCCCN1C(=O)CS(=O)(=O)C1c1ccc(OCCN(C)c2ccccn2)cc1 (configuration not stated)	28.8	25.7	7.2	14.7			30.2		51.3								
